Assay results taken from ChEMBL document CHEMBL1240506, “Identification and development of novel inhibitors of Toxoplasma gondii enoyl reductase” (J Med Chem, 2010).
Converted amounts (≈) assume the structure as drawn.

Key:
Toxoplasma gondii = test: Antiparasitic activity against Toxoplasma gondii infected in HFF after 24 hrs by [3H]uracil incorporation assay; format: functional
Procedure, shortened: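 Human foreskin fibroblasts were infected with T. gondii tachyzoites and given 1 h to invade before inhibitors were added. Cultures ran 3 days, then 3H-uracil was added for a further day. Parasite growth was read as uracil incorporation by liquid scintillation counting. MIC50 and MIC90 are the concentrations giving 50% and 90% growth inhibition. There were 6 replicate samples per group.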

HFF [1] = test: Toxicity to HFF at highest concentration; format: cell-based; settings: human
Procedure, shortened: (§1)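 Host-cell toxicity was tested on non-confluent fibroblast monolayers by 3H-thymidine incorporation, alongside visual inspection of monolayer integrity. Testing ran simultaneously with the parasite inhibition assay, and the highest concentration tested was scored.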

HFF [2] = test: Toxicity to HFF; format: cell-based; settings: human; procedure, shortened: as §1
[3] = target: T1, Enoyl-acyl carrier reductase (Toxoplasma gondii, UniProt Q6UCJ9); test: Inhibition of Toxoplasma gondii enoyl reductase
T1 sequence (Q6UCJ9 whole entry): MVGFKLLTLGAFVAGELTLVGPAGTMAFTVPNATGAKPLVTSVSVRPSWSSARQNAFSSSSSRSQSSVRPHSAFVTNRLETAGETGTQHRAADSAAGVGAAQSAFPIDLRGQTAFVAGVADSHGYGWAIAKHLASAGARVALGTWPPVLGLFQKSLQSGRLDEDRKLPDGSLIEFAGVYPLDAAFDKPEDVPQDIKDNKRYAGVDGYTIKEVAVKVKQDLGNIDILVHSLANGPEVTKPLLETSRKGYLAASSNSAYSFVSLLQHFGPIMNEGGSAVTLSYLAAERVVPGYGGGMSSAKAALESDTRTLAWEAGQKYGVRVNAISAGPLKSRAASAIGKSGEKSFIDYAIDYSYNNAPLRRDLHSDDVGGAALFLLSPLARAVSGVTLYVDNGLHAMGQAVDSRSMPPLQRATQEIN
Procedure, shortened: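 Recombinant TgENR (20 nM) was assayed in 100 mM Na/K phosphate pH 7.5, 150 mM NaCl and 100 μM NADH. Compounds were added in DMSO (2% final), and reactions were started at 25°C with 100 μM crotonyl-CoA. NADH consumption was followed at 340 nm.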

| SMILES | MIC50 (Toxoplasma gondii) [µM] | MIC90 (Toxoplasma gondii) [µM] | Activity (HFF [1]) | Activity (HFF [2]) [µM] | IC50 [3] [nM] |
| --- | --- | --- | --- | --- | --- |
| Oc1cc(Cl)ccc1Oc1cnccn1 | > 6 | > 6 | Non-toxic | > 6 | – |
| CCCc1cc(O)c(Oc2ccc(C#N)cc2)c(O)c1 | > 6 | > 6 | Non-toxic | 3 | – |
| O=[N+]([O-])c1ccc(Oc2ccc(Cl)cc2O)cc1 | 17 (≈ 4.52 µg/mL) | 23 (≈ 6.11 µg/mL) | Non-toxic | – | 45 |
| CCCc1ccc(Oc2cccc(B(O)O)c2)c(O)c1 | 5 (≈ 1.36 µg/mL) | 6 (≈ 1.63 µg/mL) | Non-toxic | > 6 | 174 |
| O=C(O)c1ccc(Cn2ccc(OCc3ccccc3)cc2=O)c(Cl)c1 | > 24 | > 24 | – | – | – |
| CC(=O)Nc1ccc(Oc2ccc(Cl)cc2O)cc1 | > 24 | > 24 | – | – | – |
| O=[N+]([O-])c1ccccc1Oc1ccc(Cl)cc1O | 14 (≈ 3.72 µg/mL) | 23 (≈ 6.11 µg/mL) | Non-toxic | – | 290 |
| O=c1[nH]c2ccccc2n1Cc1ccc([N+](=O)[O-])cc1 | 20 (≈ 5.39 µg/mL) | > 24 | – | – | – |
| CC(=O)Nc1ccc(/C=C/C(=O)N(C)Cc2cc3ccccc3n2C)cn1 | > 6 | > 6 | Non-toxic | > 6 | – |
| Oc1ccc(Oc2ccc(Cl)cc2O)cc1 | > 6 | > 6 | Non-toxic | > 6 | – |
| Oc1cc(Cl)ccc1Oc1ccc(Cl)cc1Cl [TRICLOSAN] | 5 (≈ 1.45 µg/mL) | > 6 | – | > 6 | – |
| CCCc1cc(O)c(Oc2ccc(C#N)cc2Cl)c(OC)c1 | > 6 | > 6 | Non-toxic | > 6 | – |
| Nc1ccc(Nc2ccccc2)c(N)c1 | > 6 | > 6 | Non-toxic | < 1.5 | – |
| CCCc1cc(O)c(Oc2ccc(C(N)=O)cc2)c(O)c1 | 20 (≈ 5.75 µg/mL) | > 24 | Non-toxic | – | 280 |
| COc1ccc(COc2ccn(Cc3ccccc3Cl)c(=O)c2)cc1 | 17 (≈ 6.05 µg/mL) | 23 (≈ 8.18 µg/mL) | Non-toxic | – | > 20000 |
| O=c1cc(OCCCn2c3ccccc3c3ccccc32)ccn1Cc1ccccc1Cl | 2 (≈ 0.886 µg/mL) | 14 (≈ 6.2 µg/mL) | Non-toxic | – | > 2000 |
| Nc1ccccc1CNC(=O)COc1ccc([N+](=O)[O-])cc1 | > 24 | > 24 | – | – | – |
| CCCc1cc(O)c(Oc2ccc(C(=O)O)cc2Cl)c(O)c1 | > 24 | > 24 | Non-toxic | – | – |
| CCOC(=O)C(C)OC(=O)c1cc(Oc2ccc(C(F)(F)F)cc2Cl)ccc1[N+](=O)[O-] (stereo not drawn) [LACTOFEN] | 16 (≈ 7.39 µg/mL) | 23 (≈ 10.6 µg/mL) | Non-toxic | – | – |
| CCCc1ccc(Oc2ccc([N+](=O)[O-])cc2[N+](=O)[O-])c(O)c1 | 2 (≈ 0.637 µg/mL) | 6 (≈ 1.91 µg/mL) | Non-toxic | < 1.5 | < 20 |
| O=c1[nH]c2ccccc2n1-c1ccc([N+](=O)[O-])c(Cl)c1 | > 24 | > 24 | – | – | – |
| CC(=O)Nc1ccc(Oc2ccc(Cl)cc2O)cn1 | > 24 | > 24 | – | – | – |
| CCCc1ccc(Oc2ccc(N)cc2)c(O)c1 | 6 (≈ 1.46 µg/mL) | > 6 | Non-toxic | 3 | < 20 |
| COc1ccc(NC(=O)/C=C/c2ccc(N)nc2)cc1 | > 6 | > 6 | Non-toxic | > 6 | – |

| SMILES | MIC50 (Toxoplasma gondii) [µM] | MIC90 (Toxoplasma gondii) [µM] | Activity (HFF [1]) | Activity (HFF [2]) [µM] | IC50 [3] [nM] |
| --- | --- | --- | --- | --- | --- |
| C/C=C/C=C/C(=O)Nc1ccc(Oc2ccc(Cl)cc2Cl)c(O)c1 | 14 (≈ 5.1 µg/mL) | 22 (≈ 8.01 µg/mL) | Non-toxic | – | 2000 |
| CC(=O)Nc1ccccc1Oc1ccc(Cl)cc1O | > 24 | > 24 | – | – | – |
| COc1ccc(NC(=O)COc2ccc([N+](=O)[O-])cc2)cc1 | 23 (≈ 6.95 µg/mL) | > 24 | – | – | – |
| CCCc1ccc(Oc2cccc(Cl)c2)c(O)c1 | > 6 | > 6 | Non-toxic | > 6 | – |
| CCCc1cc(O)c(Oc2ccc(-c3nn[nH]n3)cc2)c(O)c1 | > 24 | > 24 | Non-toxic | – | – |
| O=c1cc(OCc2ccccc2)ccn1Cc1ccccc1Cl | 7 (≈ 2.28 µg/mL) | 15 (≈ 4.89 µg/mL) | Non-toxic | – | > 20000 |
| Oc1ccc(Oc2ccccc2)c(O)c1 | > 6 | > 6 | Non-toxic | 6 | – |
| Nc1ccc(/C=C/C(=O)NCc2ccccc2N)cn1 | > 6 | > 6 | Non-toxic | > 6 | – |
| CC(C)(C)C(=O)Nc1cc(Cl)ccc1Oc1ccccc1 | > 6 | > 6 | Non-toxic | > 6 | – |
| O=C(c1ccc([N+](=O)[O-])cc1)n1c(=O)[nH]c2ccccc21 | > 24 | > 24 | – | – | – |
| CCCc1ccc(Oc2cccc([N+](=O)[O-])c2)c(O)c1 | > 6 | > 6 | Non-toxic | 6 | – |
| Oc1cc(Cl)ccc1Oc1ccccc1 | 5 (≈ 1.1 µg/mL) | > 6 | Non-toxic | > 6 | – |
| NC(=O)c1ccc(Cn2ccc(OCc3ccccc3)cc2=O)c(Cl)c1 | > 24 | > 24 | – | – | – |
| C/C=C/C=C/C(=O)Nc1ccc(Oc2ccc(Cl)cc2O)cc1 | 6 (≈ 1.98 µg/mL) | > 6 | – | 6 | > 2000 |
| Oc1cc(Cl)ccc1Oc1ccc(-c2ccccc2)cc1 | 6 (≈ 1.78 µg/mL) | 20 (≈ 5.94 µg/mL) | Non-toxic | – | – |
| Nc1cc(Cl)ccc1Oc1ccccc1 | 6 (≈ 1.32 µg/mL) | > 6 | Non-toxic | – | > 20000 |
| CN(Cc1cc2ccccc2n1C)C(=O)/C=C/c1ccc(N)nc1 | > 6 | > 6 | Non-toxic | > 6 | – |
| O=c1[nH]c2ccccc2n1S(=O)(=O)c1ccc([N+](=O)[O-])cc1 | > 24 | > 24 | – | – | – |
| Oc1ccc(Oc2ccc(O)cc2O)cc1 | > 6 | > 6 | Non-toxic | 6 | – |
| O=c1cc(OCc2ccccc2)ccn1Cc1ccc([N+](=O)[O-])cc1Cl | 3 (≈ 1.11 µg/mL) | 15 (≈ 5.56 µg/mL) | Non-toxic | – | > 20000 |
| Nc1ncccc1C(=O)Nc1cc(Cl)ccc1Oc1ccccc1 | 17 (≈ 5.78 µg/mL) | 24 (≈ 8.15 µg/mL) | Non-toxic | – | > 20000 |
| N#Cc1ccc(Cn2ccc(OCc3ccccc3)cc2=O)c(Cl)c1 | 18 (≈ 6.31 µg/mL) | 23 (≈ 8.07 µg/mL) | Non-toxic | – | > 20000 |
| CCCc1cc(O)c(Oc2ccc(C#N)cc2Cl)c(O)c1 | 15 (≈ 4.56 µg/mL) | 22 (≈ 6.68 µg/mL) | Non-toxic | – | < 20 |
| CCCc1ccc(Oc2cccc(CCO)c2)c(O)c1 | > 6 | > 6 | Non-toxic | > 6 | – |
